Assay outcomes: PubChem, Broad Institute
Only some compounds are listed: those with a hit (about 5.9% of all), similar ones and a draw of the others.
KDM4C inh – inhibitors of GASC-1 (KDM4C) histone demethylase, primary screen, biochemical, single concentration HTS; GST-KDM4C 2-372, H3K9me3 peptide, LANCE TR-FRET; inhibition, % at 12.5 µM; actives 0.15% (n = 96,000);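 active = mean replicate inhibition above about 25%, with at least 55% of replicates also reaching it, limit read from the data, passing the limit was not always enough; inconclusive = only one of those two conditions met; inactive = neither condition met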
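Assay system: GST-GASC-1 enzyme fragment 2-372 | Amount: 10 nM enzyme | Medium: HEPES buffer, pH 7.5, plus ascorbate | Reagent: H3K9me3 peptide substrate, Fe(II), 2-oxoglutarate | Doses: Single-point compound screen | Incubation: 30 min demethylation and 1 h detection at room temperature | Measured by: LANCE TR-FRET, excitation 340 nm, emissions 618 and 671 nm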
T cruzi growth-1 – T. cruzi intracellular proliferation inhibitors, primary screen, cell-based, beta-gal Tulahuen parasites, NIH3T3 host, luminescence. inhibition, % at 8.34 µM. T. cruzi beta-gal in NIH3T3, GalScreen luminescence, 90 h. actives 5.9% (n = 77,000);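 active = mean inhibition above about 93%, with at least 55% of replicates each passing it, limit read from the data, passing the limit was not always enough; inconclusive = only one of those two conditions holds; inactive = neither condition holds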
Pf Dd2 inh – P. falciparum Dd2 growth inhibitors, primary screen, SYBR Green fluorescence, single dose replicates; 72 h; active compounds read low; activity change, % at 10 µM; actives 2.3% (n = 94,000); AID 1159554, 2015; in the data active = activity change below about -80%; inconclusive = no clear call, values can overlap the other calls
IDH1 R132H inh – inhibitors of IDH1 R132H reductase, primary screen, biochemical, plate reader, single point; Isocitrate dehydrogenase [NADP] cytoplasmic (Homo sapiens), O75874; diaphorase/resazurin fluorescence, 60 min; inhibition, % at 10 µM; actives 0.18% (n = 70,000); in the data active = inhibition above about 34%; inconclusive = no clear call, values can overlap the other calls; inactive = below about 11%;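 also: 0% = DMSO and 100% = no enzyme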
Target sequence (O75874 whole entry R132H): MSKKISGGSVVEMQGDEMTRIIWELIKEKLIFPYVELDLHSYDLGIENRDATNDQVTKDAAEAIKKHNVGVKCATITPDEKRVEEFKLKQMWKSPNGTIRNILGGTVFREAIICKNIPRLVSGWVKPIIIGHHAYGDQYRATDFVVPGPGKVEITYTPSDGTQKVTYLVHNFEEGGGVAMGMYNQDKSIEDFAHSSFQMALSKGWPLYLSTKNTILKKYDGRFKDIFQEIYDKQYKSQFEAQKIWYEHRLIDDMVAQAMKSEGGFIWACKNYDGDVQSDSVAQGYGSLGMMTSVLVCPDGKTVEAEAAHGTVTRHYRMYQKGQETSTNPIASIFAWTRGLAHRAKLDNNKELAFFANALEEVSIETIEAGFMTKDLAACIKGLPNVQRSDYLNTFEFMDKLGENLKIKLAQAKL
T cruzi growth-2 – T. cruzi intracellular proliferation inhibitors, confirmation, cell-based, NIH3T3 host, beta-gal parasite, luminescence, cherry-pick. AID 651739, 2012. actives 72% (n = 5,600). T. cruzi beta-gal in NIH3T3, GalScreen luminescence, 90 h. shares compounds with T cruzi growth-1. inhibition, % at 8.35 µM;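 active = mean replicate inhibition above about 95% and at least 55% of replicates individually reaching it, limit read from the data; inconclusive = only one of the two criteria is met; inactive = neither criterion is met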
T cruzi growth-3 – inhibitors of intracellular T. cruzi replication, confirmation, NIH3T3 host cells, beta-gal parasites, cherry-pick, set 2; inhibition, % at 2.09 µM; shares compounds with T cruzi growth-1; actives 21% (n = 5,600); AID 651740, 2012; T. cruzi beta-gal in NIH3T3, GalScreen luminescence, 90 h;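 active = mean inhibition above about 95%, with at least 55% of replicates also reaching it, limit read from the data; inconclusive = meets just one of the two conditions; inactive = meets neither condition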;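 also: plate controls were neutral control median for no effect and positive control median for full effect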
3T3 cytotox – cytotoxicity in mouse NIH/3T3 fibroblasts, confirmation, cytotoxicity control for T. cruzi proliferation inhibitor project, cell-based, cherry-pick, single point. shares compounds with T cruzi growth-1. NIH/3T3 viability, CellTiter-Glo ATP luminescence, 90 h. cytotoxicity (signal decrease), % at 8.35 µM. actives 14% (n = 5,600);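 active = mean signal decrease across replicates above about 35% based on untreated-well scatter, with enough replicates individually passing, limit read from the data; inconclusive = no rule stated though some were filed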;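 also: 0% = median of neutral control wells and 100% = median of positive control wells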
NIH3T3 tox 2 – NIH/3T3 fibroblast cytotoxicity, confirmation, cytotoxicity control, cell-based, cherry-pick, single point, set 2 | inhibition, % at 24.9 µM | shares compounds with T cruzi growth-1 | NIH/3T3 viability, CellTiter-Glo ATP luminescence, 90 h | AID 651744, 2012 | actives 56% (n = 5,600);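 active = mean loss of cell viability signal at or above a set limit, and enough replicates individually reaching it; inconclusive = meets only the mean limit or only the replicate share; inactive = meets neither condition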;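 also: 0% = median of neutral control wells and 100% = median of positive control wells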
Starred values were filed as active, the others as inactive; ! = not confirmed by another sample.

`Cc1ccc(S(=O)(=O)NC(C)C(=O)Nc2ccc(I)cc2)cc1` (stereo unspecified) gave IDH1 R132H inh 0.
For COc1ccc2c3c(n(C)c2c1)[C@H](CO)N(CC1CCCC1)CC31CCN(C(=O)Nc2ccccc2)CC1 the results were KDM4C inh -3 and Pf Dd2 inh -66.
For CCc1cccc(C)c1NC(=O)CN(C)S(=O)(=O)c1ccccc1 the results were IDH1 R132H inh -1.
C[C@@H]1CN([C@@H](C)CO)C(=O)c2cc(C#CCN(C)C)cnc2O[C@H]1CN(C)S(=O)(=O)c1ccccc1 was read as KDM4C inh 3, T cruzi growth-1 97*, Pf Dd2 inh -14, IDH1 R132H inh -1, T cruzi growth-2 102*, T cruzi growth-3 87, 3T3 cytotox -23 and NIH3T3 tox 2 -6.
For COc1ccc(OC)c(CN2CCN(Cc3cccc([N+](=O)[O-])c3)CC2)c1 the results were IDH1 R132H inh 0.
Screening C[C@@H]1CCCCO[C@H](CN(C)S(=O)(=O)c2ccccc2)[C@@H](C)CN([C@@H](C)CO)C(=O)c2cc(NC(=O)Nc3ccc(C(F)(F)F)cc3)ccc2O1 returned KDM4C inh -1, T cruzi growth-1 103*, Pf Dd2 inh -82*, IDH1 R132H inh -1, T cruzi growth-2 106*, T cruzi growth-3 109*, 3T3 cytotox 42* and NIH3T3 tox 2 70*.
Screening CC(C)CC#Cc1ccc2c(c1)O[C@H](CN(C)Cc1ccccc1)[C@@H](C)CN([C@@H](C)CO)S2(=O)=O returned KDM4C inh -2, T cruzi growth-1 123*, Pf Dd2 inh -48, IDH1 R132H inh 0, T cruzi growth-2 100*, T cruzi growth-3 114*, 3T3 cytotox -5 and NIH3T3 tox 2 104*.
`OC[C@H]1[C@@H](c2ccc(-c3ccc(F)cc3)cc2)[C@@H]2CN(Cc3cccnc3)CCCCN12` gave KDM4C inh -1, T cruzi growth-1 99*, Pf Dd2 inh -59, T cruzi growth-2 99*, T cruzi growth-3 34, 3T3 cytotox 29 and NIH3T3 tox 2 105*.
For C[C@@H]1CN([C@H](C)CO)C(=O)c2cccc(NC(=O)Nc3ccc(C(F)(F)F)cc3)c2O[C@H]1CN(C)Cc1ccc(Oc2ccccc2)cc1 the results were KDM4C inh -1, T cruzi growth-1 121*, Pf Dd2 inh -3, IDH1 R132H inh -1, T cruzi growth-2 inconclusive, T cruzi growth-3 91, 3T3 cytotox -4 and NIH3T3 tox 2 104*.
`C[C@@H]1CCCCO[C@@H](CN(C)CC2CC2)[C@H](C)CN([C@@H](C)CO)C(=O)c2cc(NC(=O)Nc3ccc4c(c3)OCO4)ccc2O1` gave KDM4C inh 1, T cruzi growth-1 10, Pf Dd2 inh -52 and IDH1 R132H inh 8.
`Cc1cc(C(=O)Nc2cccc3c2O[C@H](CN(C)Cc2ccc(C(=O)Nc4ccccc4N)cc2)[C@H](C)CN([C@H](C)CO)C3=O)n(C)n1` gave KDM4C inh 2, T cruzi growth-1 103*, Pf Dd2 inh -60, T cruzi growth-2 -49, T cruzi growth-3 -59, 3T3 cytotox -10 and NIH3T3 tox 2 -13.
CO[C@@H]1CN(C)C(=O)c2cc(NC(=O)c3ccc(-c4ccccc4)cc3)ccc2OC[C@H](C)NC[C@@H]1C was read as KDM4C inh -1, Pf Dd2 inh -76 and IDH1 R132H inh 0.
For O=C(CSc1nnc(-c2ccccc2)c(-c2ccccc2)n1)Nc1cccc(C(F)(F)F)c1 the results were IDH1 R132H inh 1.
`O=C(CSc1nc2sc3c(c2c(=O)[nH]1)CCCC3)Nc1ccc(Cl)cc1` gave IDH1 R132H inh 0.
Screening CCCN1[C@@H]2c3ccc(-c4ccccc4)c(=O)n3C[C@@H]2[C@@H](CO)[C@@H]1C(=O)N[C@@H](C)c1ccccc1 returned KDM4C inh 10, T cruzi growth-1 81 and Pf Dd2 inh -39.
Cc1cc(N(CC(=O)Nc2cccc([N+](=O)[O-])c2)S(C)(=O)=O)ccc1Br was read as IDH1 R132H inh 0.
CN1[C@@H]2c3ccc(-c4cncnc4)c(=O)n3C[C@@H]2[C@@H](CO)[C@@H]1C(=O)NC1Cc2ccccc2C1 was read as KDM4C inh 9, T cruzi growth-1 active, T cruzi growth-2 61, T cruzi growth-3 -1, 3T3 cytotox 11 and NIH3T3 tox 2 -3.
For C[C@H](CO)N1C[C@H](C)[C@H](CN(C)Cc2ccc(Oc3ccccc3)cc2)Oc2c(NC(=O)c3ccc(-c4nccs4)cc3)cccc2C1=O the results were KDM4C inh -12, T cruzi growth-1 103*, Pf Dd2 inh -61, T cruzi growth-2 110*, T cruzi growth-3 109*, 3T3 cytotox 24 and NIH3T3 tox 2 25*.
Screening Cc1cccc(-c2ccc([C@H]3[C@@H](CO)N4CCCCN(CCC(F)(F)F)C[C@H]34)cc2)c1 returned KDM4C inh -1, T cruzi growth-1 105*, Pf Dd2 inh -85*, T cruzi growth-2 100*, T cruzi growth-3 102*, 3T3 cytotox 32 and NIH3T3 tox 2 105*.
O=C(CN1C(=O)c2ccccc2C1=O)Nc1ccc(NC(=O)c2ccccc2F)cc1 was read as IDH1 R132H inh 0.
`COc1cccc(S(=O)(=O)N(C)C[C@@H]2Oc3ncc(C#CCN(C)C)cc3C(=O)N([C@H](C)CO)C[C@H]2C)c1` gave KDM4C inh -1, T cruzi growth-1 96*!, Pf Dd2 inh -2, T cruzi growth-2 inconclusive, T cruzi growth-3 84, 3T3 cytotox 13 and NIH3T3 tox 2 17.
`COc1ccc(NC(=O)Nc2ccc3c(c2)C(=O)N([C@H](C)CO)C[C@H](C)[C@@H](CN(C)C(=O)Nc2ccc(C(F)(F)F)cc2)OCCCC[C@H](C)O3)cc1` gave KDM4C inh 1, T cruzi growth-1 inconclusive, Pf Dd2 inh -90*, IDH1 R132H inh 0, T cruzi growth-2 112*, T cruzi growth-3 107*, 3T3 cytotox 10 and NIH3T3 tox 2 1.
For Cc1ccc(S(=O)(=O)N(C)C[C@H]2OCCCC[C@@H](C)Oc3ccc(NS(=O)(=O)c4ccc(Cl)cc4)cc3C(=O)N([C@@H](C)CO)C[C@@H]2C)cc1 the results were KDM4C inh 0, T cruzi growth-1 99*, Pf Dd2 inh -41, T cruzi growth-2 98*, T cruzi growth-3 119*, 3T3 cytotox -20 and NIH3T3 tox 2 -2.
Cc1ccc(S(=O)(=O)Nc2ccc3c(c2)C(=O)N([C@H](C)CO)C[C@H](C)[C@@H](CN(C)S(=O)(=O)c2ccc(Cl)cc2)OCCCC[C@H](C)O3)cc1 was read as KDM4C inh -2, T cruzi growth-1 89, Pf Dd2 inh -53 and IDH1 R132H inh 5.
For CC(C)=CCc1c(O)c(CC=C(C)C)c2c(c1O)C(=O)CC(c1ccc(O)cc1O)O2 (stereo unspecified) the results were IDH1 R132H inh 0.
